Measured values taken from ChEMBL document CHEMBL1146008, “Design, synthesis, and evaluation of novel biarylpyrimidines: a new class of ligand for unusual nucleic acid structures” (J Med Chem, 2006).

Experiments:
MCF7 = assay: Inhibition of human MCF7 cell growth at 100 uM relative to control; assay type: functional; details: values are per cent of control
NCI-H460 = assay: Inhibition of human NCI-H460 cell growth at 100 uM relative to control; assay type: functional; details: values are per cent of control
SF-268 = assay: Inhibition of human SF268 cell growth at 100 uM relative to control; assay type: functional; details: values are per cent of control
Nucleic Acid = assay: Inhibition of telomerase by TRAP assay; assay type: nucleic-acid assay, Homo sapiens
Procedure, shortened: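 Human telomerase activity measured with a commercially available telomeric repeat amplification protocol (TRAP) kit. The value is the concentration giving 50% inhibition (telIC50). An internal reference telomerase inhibitor (BSU-1021) was run in the same assay.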

c1nc(-c2ccc(SCCN3CCOCC3)cc2)cc(-c2ccc(SCCN3CCOCC3)cc2)n1
growth, % of control at 100 µM (MCF7): 95%
growth, % of control at 100 µM (NCI-H460): 96%
growth, % of control at 100 µM (SF-268): 102%

OCCSc1ccc(-c2cc(-c3ccc(SCCO)cc3)ncn2)cc1
growth, % of control at 100 µM (MCF7): 97%
growth, % of control at 100 µM (NCI-H460): 99%
growth, % of control at 100 µM (SF-268): 119%

O=C(NCCO)c1ccc(-c2cc(-c3ccc(C(=O)NCCO)cc3)ncn2)cc1
growth, % of control at 100 µM (MCF7): 83%
growth, % of control at 100 µM (NCI-H460): 104%
growth, % of control at 100 µM (SF-268): 104%

CN(C)CCSc1ccc(-c2cc(-c3ccc(SCCN(C)C)cc3)ncn2)cc1
IC50 (Nucleic Acid): > 40 µM

CN(C)CCNC(=O)c1ccc(-c2cc(-c3ccc(C(=O)NCCN(C)C)cc3)ncn2)cc1
growth, % of control at 100 µM (MCF7): 96%
growth, % of control at 100 µM (NCI-H460): 100%
IC50 (Nucleic Acid): > 40 µM
growth, % of control at 100 µM (SF-268): 108%

c1nc(-c2ccc(SCCN3CCCCC3)cc2)cc(-c2ccc(SCCN3CCCCC3)cc2)n1
growth, % of control at 100 µM (MCF7): 68%
growth, % of control at 100 µM (NCI-H460): 98%
IC50 (Nucleic Acid): > 40 µM
growth, % of control at 100 µM (SF-268): 79%

CCN(CC)CCNC(=O)c1ccc(-c2cc(-c3ccc(C(=O)NCCN(CC)CC)cc3)ncn2)cc1
IC50 (Nucleic Acid): 10 µM

COCCSc1ccc(-c2cc(-c3ccc(SCCOC)cc3)ncn2)cc1
growth, % of control at 100 µM (MCF7): 33%
growth, % of control at 100 µM (NCI-H460): 94%
IC50 (Nucleic Acid): > 40 µM
growth, % of control at 100 µM (SF-268): 106%

CCN(CC)CCSc1ccc(-c2cc(-c3ccc(SCCN(CC)CC)cc3)ncn2)cc1
growth, % of control at 100 µM (MCF7): 83%
growth, % of control at 100 µM (NCI-H460): 98%
growth, % of control at 100 µM (SF-268): 85%
